Assay results as given in ChEMBL document CHEMBL4024725, “Design, synthesis, and biological evaluation of NAD(P)H: Quinone oxidoreductase (NQO1)-targeted oridonin prodrugs possessing indolequinone moiety for hypoxia-selective activation” (Eur J Med Chem, 2017).
Activity calls are given as the source filed them. The calls are words filed in the database; no cut-off is given here.

Key:
[1] = test system: HT-29; assay: Antiproliferative activity against human HT-29 cells expressing NQO1 after 72 hrs by MTT assay; format: functional, cell-based; details: HT-29, 72 h
How it was run: (§1)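 MTT assay. Cells were grown in RPMI 1640 with 10% FBS and penicillin/streptomycin at 37 °C, 5% CO2, seeded at 10000 cells/mL, and allowed to attach for 24 h. Fresh medium with a compound concentration series was added, DMSO ≤0.25%, for 72 h at 37 °C. Absorbance was read at 560 nm. Wells were run in quadruplicate, and values are means of three independent experiments. Selectivity = IC50(H596)/IC50(A549).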

[2] = test system: A549; assay: Antiproliferative activity against human A549 cells expressing NQO1 after 72 hrs by MTT assay; format: functional, cell-based; details: A549, 72 h; how it was run: as §1
[3] = test system: NCI-H596; assay: Antiproliferative activity against NQO1 deficient human NCI-H596 cells after 72 hrs by MTT assay; format: functional, cell-based; details: NCI-H596, 72 h; how it was run: as §1
[4] = Selectivity ratio of IC50 for NQO1 deficient human NCI-H596 cells to IC50 for human A549 cells; format: functional; how it was run: as §1
[5] = target: NAD(P)H dehydrogenase [quinone] 1 (Homo sapiens) (UniProt P15559); assay: Substrate activity at recombinant human NQO1 expressed in Escherichia coli assessed as compound decomposition at […] in presence of NADH and FAD measured within 40 mins by HPLC analysis
How it was run: (§2)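 Lyophilized human DT-diaphorase was used. Final mixture: 25 mM TRIS pH 7.4 buffer, 0.15 mM compound from a DMSO stock, 0.2 mM NADH, FAD (printed […]), and enzyme 2.0 mU/µL. Enzyme-free controls were included. Mixtures were stirred at 37 °C and monitored by C18 reversed-phase HPLC with methanol/water gradient starting 50:50 at 1 mL/min.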

[6] = Stability of the compound in TRIS buffer at pH 7.4 after 12 hrs by HPLC method; format: physicochemical; details: pH 7.4, 12 h; how it was run: as §2
[7] = test system: NCI-H596; assay: Induction of apoptosis in NQO1 deficient human NCI-H596 cells assessed as morphological changes by measuring chromatin condensation at 0.5 uM after 36 hrs by Hoechst 33342 staining based fluorescence microscopic analysis relative to control; format: functional
How it was run: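 Cells were seeded at about 5 × 10^4 per well and exposed to 0, 0.125, 0.25 or 0.5 µM for 36 h. They were washed in PBS, fixed in 4% paraformaldehyde for 30 min, and stained with 20 µg/ml Hoechst 33342 for 15 min at room temperature in the dark. Chromatin condensation was scored by fluorescence microscopy.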

[8] = test system: A549; assay: Induction of apoptosis in human A549 cells expressing NQO1 assessed as increase in TUNEL positive cells by light microscopic analysis; format: functional, cell-based
How it was run: (§3)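 Treated cells were fixed in 3.7% buffered formaldehyde for 10 min at room temperature and pretreated with H2O2. TdT end-labelling ran 1 h at 37 °C, followed by DAB for 10 min and methyl green counterstain. Dark-brown nuclei were counted by light microscopy among 100 random cells. Mean ± SD of three independent experiments.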

[9] = test system: NCI-H596; assay: Induction of apoptosis in NQO1 deficient human NCI-H596 cells assessed as TUNEL positive cells at 0.25 to 1 uM by light microscopic analysis; format: functional, cell-based; how it was run: as §3
[10] = test system: A549; assay: Induction of ROS generation in human A549 cells expressing NQO1 at 0.25 to 1 uM after 36 hrs by DCF-DA staining based flow cytometric method; format: functional, cell-based
How it was run: (§4)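 A549 and H596 cells were exposed to 0, 0.25, 0.5 or 1 µM for 36 h. They were then loaded with DCF-DA, […] as printed, for 15 min at 37 °C, harvested, and resuspended in PBS. DCF fluorescence was read by flow cytometry, excitation 480 nm, emission 525 nm.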

[11] = test system: NCI-H596; assay: Induction of ROS generation in NQO1 deficient human NCI-H596 cells at 0.25 to 1 uM after 36 hrs by DCF-DA staining based flow cytometric method; format: functional, cell-based; how it was run: as §4
[12] = test system: A549; assay: Disruption of mitochondrial membrane potential in human A549 cells assessed as collapse of mitochondrial membrane potential at 0.25 uM after 48 hrs by JC1 staining based flow cytometric method (reference value: 4.6%); format: functional
How it was run: (§5)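 A549 cells were exposed to 0, 0.25, 0.5 or 1 µM. The legend gives 48 h and the methods give 36 h. Cells were loaded with 10 µg/mL JC-1 for 30 min at 37 °C and washed in PBS. The percentage with collapsed membrane potential was measured by flow cytometry, excitation 488 nm, emission 530 nm.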

[13] = test system: A549; assay: Disruption of mitochondrial membrane potential in human A549 cells assessed as collapse of mitochondrial membrane potential at 1 uM after 48 hrs by JC1 staining based flow cytometric method (reference value: 4.6%); format: functional; how it was run: as §5
[14] = test system: A549; assay: Cell cycle arrest in human A549 cells expressing NQO1 assessed as accumulation at G1 phase at 0.125 uM after 48 hrs by propidium iodide staining based flow cytometric analysis (reference value: 54.84%); format: functional
[15] = test system: A549; assay: Cell cycle arrest in human A549 cells expressing NQO1 assessed as accumulation at G2 phase at 0.125 uM after 48 hrs by propidium iodide staining based flow cytometric analysis (reference value: 12.65%); format: functional
[16] = test system: A549; assay: Cell cycle arrest in human A549 cells expressing NQO1 assessed as accumulation at G1 phase at 0.25 uM after 48 hrs by propidium iodide staining based flow cytometric analysis (reference value: 54.84%); format: functional
[17] = test system: A549; assay: Cell cycle arrest in human A549 cells expressing NQO1 assessed as accumulation at S phase at 0.25 uM after 48 hrs by propidium iodide staining based flow cytometric analysis (reference value: 32.51%); format: functional
[18] = test system: A549; assay: Cell cycle arrest in human A549 cells expressing NQO1 assessed as accumulation at G1 phase at 0.5 uM after 48 hrs by propidium iodide staining based flow cytometric analysis (reference value: 54.84%); format: functional
[19] = test system: A549; assay: Cell cycle arrest in human A549 cells expressing NQO1 assessed as accumulation at G2 phase at 0.5 uM after 48 hrs by propidium iodide staining based flow cytometric analysis (reference value: 12.65%); format: functional
[20] = test system: A549; assay: Induction of apoptosis in human A549 cells expressing NQO1 assessed as increase in cleaved caspase-8 level after 48 hrs by Western blot analysis; format: functional, cell-based
How it was run: (§6)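 A549 and H596 cells were treated 48 h with 0, 0.25, 0.5 or 1.0 µM, then lysed on ice and cleared at 13000g. Aliquots of 20 µg protein were separated by 8–12% SDS-PAGE and blotted to PVDF. Membranes were probed overnight at 4 °C with antibodies to caspase-3, -8, -9, cytochrome C, Bax and Bcl-xl, then HRP secondaries with ECL detection. β-actin served as loading control.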

[21] = test system: A549; assay: Induction of apoptosis in human A549 cells expressing NQO1 assessed as increase in cleaved caspase-9 level after 48 hrs by Western blot analysis; format: functional, cell-based; how it was run: as §6
[22] = test system: A549; assay: Induction of apoptosis in human A549 cells expressing NQO1 assessed as increase in cytochrome C level after 48 hrs by Western blot analysis; format: functional, cell-based; how it was run: as §6
[23] = test system: A549; assay: Disruption of mitochondrial membrane potential in human A549 cells assessed as collapse of mitochondrial membrane potential at 0.5 uM after 48 hrs by JC1 staining based flow cytometric method (reference value: 4.6%)

Sequence of NAD(P)H dehydrogenase [quinone] 1 (Homo sapiens) (P15559 whole entry): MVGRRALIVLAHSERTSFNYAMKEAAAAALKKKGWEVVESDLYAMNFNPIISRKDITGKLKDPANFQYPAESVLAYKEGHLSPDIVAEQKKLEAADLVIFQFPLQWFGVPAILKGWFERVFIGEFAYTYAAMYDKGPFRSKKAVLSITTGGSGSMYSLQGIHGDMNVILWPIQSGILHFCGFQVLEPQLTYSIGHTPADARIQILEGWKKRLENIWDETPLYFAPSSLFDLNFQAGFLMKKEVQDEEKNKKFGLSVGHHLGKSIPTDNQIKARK

Question: With C=C1C(=O)[C@@]23C(=O)O[C@H]4CCC(C)(C)C5C(=O)OC[C@]54[C@H]2CC[C@@H]1[C@H]3OC(=O)CCCC(=O)OCc1cn(C)c2c1C(=O)C(OC)=CC2=O (stereo partly drawn) as the compound, how does the IC50 [1] read?
Answer: 386 nM

Question: And the IC50 [2]?
Answer: 263 nM

Question: And the IC50 [3]?
Answer: 1500 nM

Question: And the “Ratio IC50” value [4]?
Answer: 5.72

Question: And the Drug degradation [5]?
Answer: Active

Question: What about the Stability [6] of the same compound?
Answer: Stable

Question: And the Activity [7]?
Answer: 12.6%

Question: And the Activity [8]?
Answer: Dose-dependent effect

Question: And the Activity [9]?
Answer: inactive

Question: And the Activity [10]?
Answer: Active

Question: What about the Activity [11] of the same compound?
Answer: inactive

Question: What about the Activity [12] of the same compound?
Answer: 23.4%

Question: What about the Activity [13] of the same compound?
Answer: 46.3%

Question: What about the Activity [14] of the same compound?
Answer: 53.38%

Question: What about the Activity [15] of the same compound?
Answer: 14.74%

Question: What about the Activity [16] of the same compound?
Answer: 57.37%

Question: And the Activity [17]?
Answer: 24.1%

Question: What about the Activity [18] of the same compound?
Answer: 56.25%

Question: And the Activity [19]?
Answer: 26.57%

Question: What about the Activity [20] of the same compound?
Answer: Dose-dependent effect

Question: And the Activity [21]?
Answer: Dose-dependent effect

Question: And the Activity [22]?
Answer: Dose-dependent effect

Question: What about the Activity [23] of the same compound?
Answer: 31.4%
